ChEMBL document CHEMBL1641580, “Identification of 3-phenylaminoquinolinium and 3-phenylaminopyridinium salts as new agents against opportunistic fungal pathogens” (Bioorg Med Chem, 2011)
Activity calls are given as the source filed them. No cut-off for these calls is given here.

Assays:
Candida albicans [1] = experiment: Antifungal activity against Candida albicans ATCC 90028 assessed as inhibition of fungal growth by alamar blue assay; type: functional, organism-based
Outline: (§1)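 Broth microdilution modified from NCCLS. DMSO stocks serially diluted in saline and plated in duplicate. Inoculum set by 0.5 McFarland standard. Media: C. albicans in SDB or RPMI 1640; C. neoformans in SDB; A. fumigatus in RPMI-1640 + 5% Alamar Blue. Highest final concentration 20 µg/mL. Plates read before and after incubation by fluorescence 544ex/590em (A. fumigatus) or OD 630 nm. IC50 from percent growth vs concentration.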

Aspergillus fumigatus [2] = experiment: Antifungal activity against Aspergillus fumigatus ATCC 90906 assessed as inhibition of fungal growth by alamar blue assay; type: functional, organism-based; outline: as §1
Aspergillus fumigatus [3] = experiment: Antifungal activity against Aspergillus fumigatus ATCC 90906 by microscopy; type: functional
Outline: (§2)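 Modified NCCLS microdilution. Samples in DMSO serially diluted in saline and tested in duplicate against inocula standardized to 0.5 McFarland. Broths: C. albicans SDB or RPMI 1640; C. neoformans SDB; A. fumigatus YM broth. Highest final concentration 20 µg/mL. MIC read visually as the lowest concentration with no detectable growth (for Alamar Blue wells, no blue-to-pink change).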

Candida albicans [4] = experiment: Fungicidal activity against Candida albicans ATCC 90028; type: functional
Candida albicans [5] = experiment: Antifungal activity against Candida albicans ATCC 90028 by microscopy; type: functional; outline: as §2
[6] = Cytotoxicity against african green monkey Vero cells after 48 hrs by neutral red assay; type: cell-based; conditions: chlorocebus sabaeus, read-out: TC50
Outline: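 Vero kidney fibroblasts seeded at 25,000 cells/well and grown 24 h, then exposed to samples up to 20 µg/ml for 48 h. Viable cells measured by neutral red assay. IC50 taken from growth-inhibition vs concentration curves. DMSO served as vehicle control.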

Cryptococcus neoformans [7] = experiment: Antifungal activity against Cryptococcus neoformans ATCC 90113 by microscopy; type: functional
Outline: as §2, with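 “McFarland.” for “McFarland. Broths: C. albicans SDB or RPMI 1640; C. neoformans SDB; A. fumigatus YM broth.”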

Aspergillus fumigatus [8] = experiment: Fungicidal activity against Aspergillus fumigatus ATCC 90906; type: functional
Cryptococcus neoformans [9] = experiment: Fungicidal activity against Cryptococcus neoformans ATCC 90113; type: functional
Cryptococcus neoformans [10] = experiment: Antifungal activity against Cryptococcus neoformans ATCC 90113 assessed as inhibition of fungal growth by alamar blue assay; type: functional, organism-based; outline: as §1
Aspergillus fumigatus [11] = experiment: Antifungal activity against Aspergillus fumigatus ATCC 90906 assessed as inhibition of fungal growth at 20 ug/mL by alamar blue assay; type: functional, organism-based; outline: as §1
[12] = Aspergillus fumigatus, ATCC 90906, read-out: IC50

MIC (Aspergillus fumigatus [3]) [mg/L]	MIC (Candida albicans [5]) [mg/L]	MIC (Cryptococcus neoformans [7]) [mg/L]	Compound	IC50 (Candida albicans [1]) [mg/L]	IC50 (Aspergillus fumigatus [2]; [12]) [mg/L]	MFC (Candida albicans [4]) [mg/L]	CC50 at 48 h [6] [mg/L]	MFC (Aspergillus fumigatus [8]) [mg/L]	MFC (Cryptococcus neoformans [9]) [mg/L]	IC50 (Cryptococcus neoformans [10]) [mg/L]	inhibition (Aspergillus fumigatus [11])	IC50 (Aspergillus fumigatus [2])
2.5	2.5	2.5	C[n+]1cccc(N(CCCCCC2CCCCC2)c2ccc(C(F)(F)F)cc2)c1.[I-]	1	1.5	10	> 10	5	5	1.5		
	> 20	> 20	C[n+]1c2cccc(Cl)c2cc2[nH]c3ccccc3c21.O=S(=O)([O-])C(F)(F)F	0.6	> 20		5			7		
	> 20	> 20	C[n+]1c2cc(Cl)ccc2cc2[nH]c3ccccc3c21.O=S(=O)([O-])C(F)(F)F	3	> 20		2.1			15		
1.6	3.1	1.6	C[n+]1cccc(N(CCCCCC2CCCCC2)c2ccc(Cl)cc2)c1.[I-]	1.5	1		> 10			1		
	10	5	COc1ccccc1N(CCCCCC1CCCCC1)c1ccc[n+](C)c1.[I-]	5		10			5	3	inactive	
> 20	5	2.5	Cc1ccccc1N(CCCCCC1CCCCC1)c1ccc[n+](C)c1.[I-]	2.6	19	5		> 20	2.5	1.5		
10	> 20	20	C[n+]1c2ccccc2cc2[nH]c3ccc(Br)cc3c21.[I-]	2.5			0.93			2.5		
2.5	2.5	1.3	C[n+]1cc(N(CCCCCC2CCCCC2)c2cccc(Cl)c2)cc2ccccc21.[I-]	0.9	1	10	> 10	10	5	0.9		
	20	5	C[n+]1cccc(N(CCCCCC2CCCCC2)c2ccc(C#N)cc2)c1.[I-]	19		> 20	> 10		5	2.6	inactive	
> 20	5.5	5	C[n+]1c2ccc(Cl)cc2cc2[nH]c3ccccc3c21.[I-]	0.5	10	> 20		> 20	> 20	2		
1.3	1.3	2.5	C[n+]1c2ccc(Cl)cc2cc2c1c1ccccc1n2CCCCCC1CCCCC1.[I-]	0.6		> 20	1.4	> 20	10	0.9		
	10	10	C[n+]1c2cc(Cl)ccc2c(Cl)c2[nH]c3ccccc3c21.[I-]	1	> 20	> 20	10		> 20	6		
> 20	> 20	6.3	Clc1ccc(Nc2cc3ccccc3[n+](CCCCCc3ccccc3)c2)cc1.[I-]	15	10	> 20	> 25	> 20	12.5	4		
20	5	1.3	C[n+]1cccc(N(CCCCCC2CCCCC2)c2cccc(Cl)c2)c1.[I-]	3	12.4	10	> 10	20	1.3	0.7		
			C[n+]1c2ccccc2cc2[nH]c3c(Cl)cccc3c21.[I-]	> 20			3.2			> 20		
> 20	5	2.5	C[n+]1cccc(N(CCCCCC2CCCCC2)c2ccccc2Cl)c1.[I-]	2.8	18	5		> 20	2.5	2		

MIC (Aspergillus fumigatus [3]) [mg/L]	MIC (Candida albicans [5]) [mg/L]	MIC (Cryptococcus neoformans [7]) [mg/L]	Compound	IC50 (Candida albicans [1]) [mg/L]	IC50 (Aspergillus fumigatus [2]; [12]) [mg/L]	MFC (Candida albicans [4]) [mg/L]	CC50 at 48 h [6] [mg/L]	MFC (Aspergillus fumigatus [8]) [mg/L]	MFC (Cryptococcus neoformans [9]) [mg/L]	IC50 (Cryptococcus neoformans [10]) [mg/L]	inhibition (Aspergillus fumigatus [11])	IC50 (Aspergillus fumigatus [2])
1.3	1.3	0.6	C[n+]1cc(N(CCCCCC2CCCCC2)c2ccc(Cl)cc2)cc2ccccc21.[I-]	0.5	0.8	5	10	10	2.5	0.4		
5	2.5	0.6	CCc1ccc(N(CCCCCC2CCCCC2)c2ccc[n+](C)c2)cc1.[I-]	1.3	2.7	5	10		5	0.4		
	> 20	> 20	C[n+]1c2ccccc2cc2[nH]c3ccc(Cl)cc3c21.[I-]	4.5	> 20		1.5			15		
10	5	1.3	CSc1ccc(N(CCCCCC2CCCCC2)c2ccc[n+](C)c2)cc1.[I-]	2	6.4	10	> 10	10	2.5	1.2		
5	1.3	0.3	C[n+]1cc(N(CCCCCC2CCCCC2)c2ccccc2Cl)cc2ccccc21.[I-]	0.63	3.1	1.3		20	0.6	0.2		
10	2.5	0.3	C[n+]1cc(N(CCCCCC2CCCCC2)c2ccccc2)cc2ccccc21.[I-]	1.2	4.6	2.5	9.8	10	0.6	0.2		
2.5	10	2.5	[I-].c1ccc(Nc2cc3ccccc3[n+](CCCCCC3CCCCC3)c2)cc1	3.5	1	> 20		10	10	1.5		
6.3	6.3	3.1	Clc1cccc(Nc2cc3ccccc3[n+](CCCCCC3CCCCC3)c2)c1.[I-]	2	3.5	13	> 10	> 20	50	2		
	5	5	C[n+]1cccc(N(CCCCCC2CCCCC2)c2ccccc2C(F)(F)F)c1.[I-]	2.6		5			5	2.3	inactive	
10	5	2.5	Cc1cccc(N(CCCCCC2CCCCC2)c2ccc[n+](C)c2)c1.[I-]	3	8.7	10	> 10	20	2.5	1.4		
	> 20	1.6	Clc1ccc(Nc2cc3ccccc3[n+](CCCCCC3CCCCC3)c2)cc1.[I-]	2			> 10		> 20	1		Not Active
		10	C[n+]1cccc(N(CCCCCC2CCCCC2)c2ccccc2C#N)c1.[I-]				> 10		20	6.6	inactive	
			C[n+]1c2ccccc2cc2[nH]c3cccc(Cl)c3c21.[I-]	> 20	> 20		> 4.7			> 20		
5	2.5	2.5	Cc1ccc(N(CCCCCC2CCCCC2)c2ccc[n+](C)c2)cc1.[I-]	1.5	1.5	10	> 10	5	5	1.5		
2.5	5	2.5	C[n+]1cccc(N(CCCCCC2CCCCC2)c2cccc(C(F)(F)F)c2)c1.[I-]	3	1.5	20	> 10	10	5	1.5		
